For seven compounds, Activity, selectivity ratio and EC50 results are on record in ChEMBL document CHEMBL2029225, “Synthesis of marine-derived 3-alkylpyridinium alkaloids with potent antiprotozoal activity” (ACS Med Chem Lett, 2011).

In data set [1] the test system is Trypanosoma brucei brucei. Kind of data set: Antitrypanosomal activity against bloodstream form of Trypanosoma brucei brucei s427 assessed as increase in propidium iodide uptake at 0.3 to 1 uM up to 48 hrs by flow cytometry. In kind it is functional, organism-based. In a few lines: (§1)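 Bloodstream-form T. brucei cultures were exposed to compound for up to 48 h, with duplicate samples taken at 24 and 48 h. Lysis sample: PI added directly for 10 min. DNA-content sample: fixed in 70% methanol or permeabilized with digitonin, RNase-treated, then PI-stained. 10000 cells were counted per panel by flow cytometry, and the experiment was run three times.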
(In flow cytometry, cells or beads pass a laser one at a time.)

Data set [2] can be described thus: Selectivity ratio of EC50 for human HEK293 cells to EC50 for TbAt1-deficient bloodstraem form of Trypanosoma brucei brucei 427 (BS221). To be noted: read-out: Ratio EC50. Format: ADME, cell-based.
The subject of data set [3] is Trypanosoma brucei brucei. Kind of data set: Antitrypanosomal activity against bloodstream form of Trypanosoma brucei brucei s427 assessed as DNA fragmentation at 0.3 to 1 uM up to 48 hrs by flow cytometry. In kind it is functional, organism-based. In a few lines:
as §1

Data set [4] deals with Trypanosoma brucei brucei. The experiment in a line: Antitrypanosomal activity against TbAt1-deficient bloodstraem form of Trypanosoma brucei brucei 427 (BS221) after 72 hrs by alamar blue assay. Format: functional, organism-based.
Data set [5] has as its system Trypanosoma brucei brucei. Kind of data set: Antitrypanosomal activity against bloodstream form of Trypanosoma brucei brucei 427 (BS221) assessed as increased propidium iodide uptake at 50 to 100 uM after 30 mins by real-time cell lysis assay. Format: functional, organism-based. In a few lines: (§2)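 Real-time lysis assay with bloodstream-form T. brucei: propidium iodide in the medium fluoresces only on binding DNA/RNA in membrane-compromised cells. Fluorescence was followed for up to 8 h across a range of concentrations. The read-out was the time to reach 80% lysis versus concentration.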

In the next data set the test system is Leishmania major. Kind of data set: Antileishmanial activity against promastigotes of Leishmania major Friedlin after 72 hrs by alamar blue assay. Format: functional, organism-based. A general note: Resazurin is reduced to fluorescent resorufin, in cell work by metabolically active cells.
Data set [6] has as its system Trypanosoma brucei brucei. The experiment in a line: Antitrypanosomal activity against Trypanosoma brucei brucei 427 at 10 uM after 24 hrs by hemocytometry. In kind it is functional, organism-based. In a few lines:
(§3)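 Reversibility test: bloodstream-form T. brucei cultures seeded at 2 × 10⁴ cells, compound added at t = 0 h. Compound was washed out after 24 h or 48 h, or left in. Growth was monitored over 72 h against drug-free controls.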

The nature of data set [7]: Selectivity ratio of EC50 for human HEK293 cells to EC50 for Leishmania mexicana MNYC/BZ/62/M379. Format: ADME, cell-based. The following applies: read-out: Ratio EC50.
The subject of data set [8] is Trypanosoma brucei brucei. Kind of data set: Antitrypanosomal activity against digitonin permeabilized bloodstream form of Trypanosoma brucei brucei s427 assessed as decrease in 2C/4C DNA content by DAPI staining-based fluorescent microscopy. Format: functional, organism-based.
Data set [9] has as its system Trypanosoma brucei brucei. Kind of data set: Antitrypanosomal activity against bloodstream form of Trypanosoma brucei brucei 427 (BS221) after 72 hrs by alamar blue assay. In kind it is functional, organism-based.
Data set [10] relates to Trypanosoma brucei brucei. The experiment in a line: Antitrypanosomal activity against TbAt1-deficient bloodstraem form Trypanosoma brucei brucei B48 after 72 hrs by alamar blue assay. In kind it is functional, organism-based. To be noted: B48, 72 h.
The test system of the next data set is HEK-293T. Kind of data set: Cytotoxicity against human HEK293T cells after 72 hrs by alamar blue assay. In kind it is cell-based.
Data set [11] in a line: Selectivity ratio of EC50 for human HEK293 cells to EC50 for Leishmania major Friedlin. In kind it is ADME, cell-based. To be noted: read-out: Ratio EC50.
Data set [12] is described as follows: Selectivity ratio of EC50 for human HEK293 cells to EC50 for bloodstream form of Trypanosoma brucei brucei 427 (BS221). In kind it is ADME, cell-based. To be noted: read-out: Ratio EC50.
For another data set, the system named is Plasmodium falciparum. The experiment in a line: Antiplasmodial activity against Plasmodium falciparum 3D7 assessed as inhibition of [3H]hypoxanthine incorporation after 18 hrs by liquid scintillation counting. In kind it is functional, organism-based.
Data set [13] relates to Trypanosoma brucei brucei. Kind of data set: Antitrypanosomal activity against digitonin permeabilized bloodstream form of Trypanosoma brucei brucei s427 assessed as DNA fragmentation at 0.3 to 1 uM up to 48 hrs by flow cytometry. In kind it is functional, organism-based. The method in brief:
as §1

Data set [14] concerns Trypanosoma brucei brucei. Kind of data set: Antitrypanosomal activity against bloodstream form of Trypanosoma brucei brucei 427 (BS221) assessed as increased propidium iodide uptake at >/=100 times EC50 after 8 hrs by real-time cell lysis assay. In kind it is functional, organism-based. The method in brief: as §2
Data set [15] deals with Trypanosoma brucei brucei. Kind of data set: Antitrypanosomal activity against digitonin permeabilized bloodstream form of Trypanosoma brucei brucei s427 assessed as increase in propidium iodide uptake at 0.3 to 1 uM up to 48 hrs by flow cytometry. Format: functional, organism-based. The method in brief: as §1
Another data set relates to Leishmania mexicana. The experiment in a line: Antileishmanial activity against amastigotes of Leishmania mexicana MNYC/BZ/62/M379 after 72 hrs by alamar blue assay. In kind it is functional, organism-based. The following applies: MNYC/BZ/62/M379, 72 h.
In data set [16] the test system is Trypanosoma brucei brucei. Kind of data set: Antitrypanosomal activity against bloodstream form of Trypanosoma brucei brucei 427 (BS221) assessed as increased propidium iodide uptake at 10 to 50 times EC50 after by real-time cell lysis assay. Format: functional, organism-based. The method in brief:
as §2

Data set [17] is described as follows: Selectivity ratio of EC50 for human HEK293 cells to EC50 for Plasmodium falciparum 3D7. Format: ADME, cell-based. To be noted: read-out: Ratio EC50.
In data set [18] the test system is Trypanosoma brucei brucei. The experiment in a line: Antitrypanosomal activity against bloodstream form of Trypanosoma brucei brucei 427 (BS221) assessed as increased propidium iodide uptake at 780 nM after 3 hrs by real-time cell lysis assay. In kind it is functional, organism-based. The method in brief: as §2
For data set [19], the system named is Trypanosoma brucei brucei. Kind of data set: Antitrypanosomal activity against Trypanosoma brucei brucei 427 at 1 uM after 48 hrs by hemocytometry. Format: functional, organism-based. In a few lines: as §3
Data set [20] concerns Trypanosoma brucei brucei. Kind of data set: Antitrypanosomal activity against Trypanosoma brucei brucei 427 at 0.1 uM after 72 hrs by hemocytometry. In kind it is functional, organism-based. In a few lines:
as §3

Data set [21] concerns Trypanosoma brucei brucei. The experiment in a line: Antitrypanosomal activity against bloodstream form of Trypanosoma brucei brucei s427 assessed as increase in propidium iodide uptake at 0.3 uM after 48 hrs by flow cytometry. Format: functional, organism-based. The method in brief: as §1
Data set [22] deals with Trypanosoma brucei brucei. Kind of data set: Antitrypanosomal activity against digitonin permeabilized bloodstream form of Trypanosoma brucei brucei s427 assessed as increase in propidium iodide uptake at 1 uM at 24 hrs by flow cytometry. Format: functional, organism-based. In a few lines: as §1
In data set [23] the test system is Trypanosoma brucei brucei. Kind of data set: Antitrypanosomal activity against bloodstream form of Trypanosoma brucei brucei s427 assessed as DNA fragmentation at 0.3 uM after 48 hrs by flow cytometry. Format: functional, organism-based. The method in brief:
as §1

For data set [24], the system named is Trypanosoma brucei brucei. The experiment in a line: Antitrypanosomal activity against bloodstream form of Trypanosoma brucei brucei s427 assessed as cell cylce arrest at 0.3 uM after 24 hrs by flow cytometry. In kind it is functional, organism-based. In a few lines:
as §1

The test system of data set [25] is Trypanosoma brucei brucei. Kind of data set: Antitrypanosomal activity against digitonin permeabilized bloodstream form of Trypanosoma brucei brucei s427 assessed as DNA fragmentation at 1 uM at 24 hrs by flow cytometry. Format: functional, organism-based. In a few lines: as §1
Data set [26] deals with Trypanosoma brucei brucei. The experiment in a line: Antitrypanosomal activity against Trypanosoma brucei brucei 427 at 1 uM after 24 hrs by hemocytometry. Format: functional, organism-based. In a few lines: as §3

The source made the active and inactive calls. No cut-off for these calls is given here. Bounds are passed on as bounds.

As to `CCCC[n+]1cccc(CCCCCCCCCCCCCO)c1`, the outcome in [1], in [3], in data set [8], in data set [13] and in data set [15] was inactive. The selectivity ratio in data set [2] stood at 299; in [7], 145; in data set [11] it was 145; in [12] it was 299. The EC50 – broadly, the concentration giving half of the maximal effect – in data set [4] came out at 260 nM; with Leishmania major, 330 nM; in data set [9] it was 160 nM; in data set [10], 200 nM; in the data set with HEK-293T, 48000 nM; with Plasmodium falciparum, 510 nM. Moreover, the EC50 with Leishmania mexicana worked out at 1700 nM. In addition, the outcome in data set [5], in [6] and in [14] was Active.
For `c1cc2c[n+](c1)CCCCCCCCCCCCCc1ccc[n+](c1)CCCCCCCCCCCCCc1ccc[n+](c1)CCCCCCCCCCCCC2` [VISCOSAMINE], the outcome in data set [16] and in data set [5] was Active. Moreover, the EC50 in data set [4] was determined as 490 nM; in the data set on Leishmania major, 720 nM; in [9], 410 nM; in [10], 280 nM; with HEK-293T it was 26000 nM; in the data set on Plasmodium falciparum, 53 nM. Moreover, the EC50 in the data set with Leishmania mexicana turned out to be 810 nM. The selectivity ratio in data set [17] came to 493.
In the case of `OCCCCCCCCCCCCCc1ccc[n+](CCCCCCCCCCCCCc2cccnc2)c1`, the concentration giving a half-maximal response (EC50) in data set [4] was 620 nM; with Leishmania major, 1600 nM; in data set [9] it was 400 nM; in data set [10], 300 nM; in the data set on HEK-293T, 25000 nM; in the data set on Plasmodium falciparum, 140 nM. Moreover, the EC50 in the data set with Leishmania mexicana was found to be 340 nM. Besides, the outcome in [5] and in data set [18] was Active.
As to `COc1ccc(C[n+]2cccc(CCCCCCCCCCCCCO)c2)cc1`, the outcome in data set [1], in data set [3], in data set [8], in data set [20], in data set [13] and in data set [15] was inactive. For the same compound, the selectivity ratio in data set [2] and in data set [12] was 437 each time. Moreover, the EC50 is 84 nM in data set [4]; 320 nM in the data set with Leishmania major; 49 nM in [9]; 62 nM in data set [10]; 21000 nM with HEK-293T; 240 nM in the data set with Plasmodium falciparum. This compound displayed an EC50 in the data set with Leishmania mexicana of 650 nM. In addition, the result in data set [5], in data set [6], in data set [19] and in data set [14] was Active.
Turning to `CCCC[n+]1cccc(CCCCCCCCCCCCCI)c1`, the selectivity ratio in data set [2] and in [12] was greater than 1000 each time. Also, the EC50 in [4] stood at 63 nM; in the data set on Leishmania major it was 360 nM; in data set [9], 14 nM; in data set [10], 34 nM; with HEK-293T it was 26000 nM; in the data set with Plasmodium falciparum, 310 nM. Further, a half-maximal response in the data set on Leishmania mexicana (EC50) required 290 nM. The outcome in [5], in data set [21], in data set [22], in data set [6], in data set [23] and in data set [14] was Active. In [26], the outcome was Active. Also, the outcome in data set [8], in data set [20], in data set [24] and in data set [25] was inactive.
For `OCCCCCCCCCCCCCc1ccc[n+](CCCCCCCCCCCCCc2ccc[n+](CCCCCCCCCCCCCc3cccnc3)c2)c1`, the result in data set [16] and in data set [5] was Active. In addition, the EC50 amounted to 270 nM in data set [4]; 850 nM with Leishmania major; 220 nM in data set [9]; 250 nM in [10]; 16000 nM in the data set on HEK-293T; 68 nM in the data set with Plasmodium falciparum. In the data set with Leishmania mexicana, this compound registered an EC50 of 190 nM. Also, the selectivity ratio in data set [17] stood at 237.
For the compound `C[n+]1cccc(CCCCCCCCCCCCCI)c1`, the outcome in [1], in data set [3], in data set [8], in data set [13] and in data set [15] was inactive. Further, the selectivity ratio in data set [2] stood at 540; in [7], 149; in [11], 149; in [12], 540. The EC50 in data set [4] worked out at 180 nM; in the data set with Leishmania major, 310 nM; in data set [9], 86 nM; in [10] it was 110 nM; with HEK-293T, 47000 nM; in the data set on Plasmodium falciparum, 260 nM. In the data set on Leishmania mexicana, this compound showed an EC50 of 280 nM. The result in [5], in [6] and in data set [14] was Active.
